The values that follow come from publication PMC2847151 (Neurogenetics, 2009).

The subject of one assay is Pmp22 transgenic rats. Particulars: progesterone antagonist, ref [31]; cited from earlier work.
In another assay the test system is Med25 expression. Kind of assay: Med25 qRT-PCR expression in sciatic nerve of treated Pmp22 transgenic. The format is in vivo, rat. The gist of the method: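 Pmp22-transgenic rats received a progestin diet (20 mg/kg), a progesterone-receptor antagonist, or placebo (12, 12 and 8 animals). RNA was Trizol-extracted from sciatic nerve. Med25 was quantified by TaqMan qRT-PCR with unlabelled forward/reverse primers and a 5′-FAM probe, in triplicate, normalised to 18S rRNA run in parallel. Runs were repeated with GAPDH as the internal control.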
Background: Quantitative PCR measures a nucleic acid by following its amplification.

For a further assay, the system named is Pmp22 expression. Particulars: peripheral nerves of Pmp22 transgenic rats; ref [31]; cited from earlier work.
Assay [1] deals with SH3 domain of the Src-family kinase Lck (LckSH3). Kind of assay: Fluorescence titration binding of synthetic MED25 peptides to Lck SH3. The settings on record: AblSH3 vs LckSH3.
The target of assay [2] is SH3 domain of the Src-family kinase Lck (LckSH3) (Homo sapiens, UniProt P06239). The description is as above.
Assay [3] has as its target SH3 domain of Abl (AblSH3) (Homo sapiens, UniProt P00519). Kind of assay: Fluorescence titration binding of synthetic MED25 peptides to Abl SH3.

Chain of SH3 domain of Abl (AblSH3) (P00519 61-121 limits assumed): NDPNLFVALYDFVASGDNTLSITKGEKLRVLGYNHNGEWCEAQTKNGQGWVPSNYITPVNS
Chain of SH3 domain of the Src-family kinase Lck (LckSH3) (Homo sapiens, UniProt P06239) (P06239 61-121 limits assumed): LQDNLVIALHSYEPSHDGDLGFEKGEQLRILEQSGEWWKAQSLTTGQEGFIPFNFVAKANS

In the case of `CN(C)c1ccc([C@H]2C[C@]3(C)[C@@H](CC[C@]3(O)CCCO)[C@@H]3CCC4=CC(=O)CCC4=C32)cc1` [onapristone], the phenotype entry in the assay with Pmp22 transgenic rats is reported as “improvement of the phenotype”. The “Med25 expression after treatment” value in the assay on Med25 expression (Pmp22^++/+ rats, onapristone) is listed as “no significant reducing effect”. In addition, in the assay on Pmp22 expression, the Pmp22 expression result is given as “decreases its expression”.
For the molecule `CC(=O)[C@H]1CC[C@H]2[C@@H]3CCC4=CC(=O)CC[C@]4(C)[C@H]3CC[C@]12C` [progesterone], in the assay on Med25 expression (Pmp22^++/+ male rats, progesterone 20 mg/kg diet), the “Med25 expression after treatment” value was “further increase of the Med25 expression”. The Pmp22 expression entry with Pmp22 expression is given as “increases Pmp22 expression”.
Turning to “Ac-QLPPGPPGAPKPPPAS-NH2 [wild-type MED25, Ac-QLPPGPPGAPKPPPAS-CONH2]”, the “binding affinity Abl SH3 compared with Lck SH3 (specificity)” value in assay [1] was “significantly stronger to Abl than to Lck”.
Regarding “Ac-QLPPGPPGVPKPPPAS-NH2 [mutant, Ac-QLPPGPPGVPKPPPAS-CONH2]”, the “binding affinity Abl SH3 compared with Lck SH3 (specificity)” value in assay [1] is “very similar affinity”. Further, the dissociation constant (Kd) – broadly, a measure of binding affinity in units of concentration – in assay [2] was determined as 5.38 ± 1.05 µM; in assay [3] it was 2.91 ± 0.66 µM. Besides, in assay [3] (mutant vs wild-type peptide), the “affinity for Abl SH3, effect of mutation” value is “almost unaltered by the mutation”.
